Screening results as filed in PubChem BioAssay.
Sampled rows, rich in hits. Any-hit rate of the full collection: about 1.6%.
C8 TRAIL sens = caspase-8 TRAIL sensitization. NB7+C8 cells + TRAIL, ATPlite viability luminescence. inhibition (viability loss, TRAIL sensitization), % at 10 µM. hit rate 1% among 360,000;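 active = compounds causing at least 50% loss of cell viability in the single-dose screen, relative to plate controls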
PPC-1+TRAIL kill = kills PPC-1 cancer cells in the presence of TRAIL; hit rate 0.41% among 220,000; AID 1443; cell killing (% activity), % at 4 µM or 5 µM; PPC-1 cells + TRAIL, ATPLite viability luminescence;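 active = cell killing above 50% in the first pass at 4 µM, then a duplicate retest at 5 µM averaging 50% or more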;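 also: plate controls were cells with TRAIL plus DMSO for no effect and medium-only wells lacking cells for full effect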
FLuc stim CS = firefly luciferase counter-screen for stimulation assays | AID 1027 | ATPlite luciferase biochemical, luminescence, 10 min; 0 = ATP-free wells, 1 = DMSO control | P08659 | 200,000 tested, under 10 active | activation factor at 10 µM;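 active = luciferase activation factor, scaled between plate controls, of at least 2 with compound at 10 µM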
Target sequence (P08659 whole entry, looked up): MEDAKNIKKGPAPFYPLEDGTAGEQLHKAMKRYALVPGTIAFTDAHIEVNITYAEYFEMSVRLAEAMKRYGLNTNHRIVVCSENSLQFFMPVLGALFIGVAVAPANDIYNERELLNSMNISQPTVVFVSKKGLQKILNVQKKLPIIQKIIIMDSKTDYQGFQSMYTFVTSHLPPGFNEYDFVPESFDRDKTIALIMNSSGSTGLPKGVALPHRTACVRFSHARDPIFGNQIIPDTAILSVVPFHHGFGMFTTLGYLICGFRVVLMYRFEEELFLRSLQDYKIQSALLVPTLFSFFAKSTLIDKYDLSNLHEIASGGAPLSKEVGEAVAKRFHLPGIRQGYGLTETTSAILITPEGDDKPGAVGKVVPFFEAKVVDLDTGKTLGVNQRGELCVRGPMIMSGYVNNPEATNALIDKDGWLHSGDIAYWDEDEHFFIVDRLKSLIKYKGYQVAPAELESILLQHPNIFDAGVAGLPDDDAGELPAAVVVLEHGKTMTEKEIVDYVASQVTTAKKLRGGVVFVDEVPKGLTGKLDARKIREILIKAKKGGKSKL
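System: luciferase plus luciferin reagent, cell-free; medium: PBS as buffer for the ATP substrate; dosing: test compounds dosed from 2 mM stocks in 100% DMSO; timing: 10 min post-reagent at room temperature; measured by: luminescence measurement of luciferase light output; evaluation: luciferase activation, seen as luminescence increase over controls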
FLuc inhib CS = counter-screen for luciferase assay inhibitors: firefly luciferase inhibition; ATPLite firefly luciferase biochemical luminescence, 10 min; hit rate 1.5% among 200,000; P08659; inhibition, % at 10 µM; AID 1006;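 active = inhibition above about 50% when tested at 10 µM, limit read from the data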
* marks the source's active call; other numbers are inactive results; . = not tested or not shown.

SMILES	C8 TRAIL sens	PPC-1+TRAIL kill	FLuc stim CS	FLuc inhib CS
Cc1oc(S(=O)(=O)N2CCCCC2)cc1NC(=O)Nc1ccc(Cl)cc1	-6.3	-0.8	.	.
CCn1ccc(C(=O)Nc2c(C)nn(Cc3c(F)c(F)c(F)c(F)c3F)c2C)n1	6.9	26.6	1.1	-7.0
O=C(CN(Cc1ccco1)C(=O)c1ccc(F)cc1)Nc1ccccc1Br	-14.4	.	.	.
Cc1cc(NC(=O)C(C)Oc2ccccc2)no1 (centres undefined)	9.3	.	.	.
Cc1ccc(C(=O)Nc2ccc(O)cc2C(=O)O)cc1	24.8	20.0	0.4	58.9*
COc1ccc(C(=O)Nc2nnc(-c3ccco3)s2)cc1	59.4*	46.2	0.4	62.4*
Cc1ccc(-c2cn3cccc(C)c3n2)cc1	35.6	39.3	0.3	69.1*
CCOc1cc(/C=N/NC(=O)COc2ccc(C)cc2)ccc1OC(=O)c1cccs1	16.3	3.9	1.1	-9.9
Cc1ccc(C(=O)Nc2nc(=O)n(C(=O)CC(C)C)s2)cc1	-9.5	13.2	0.9	5.1
O=C(Nc1ccc2nc3n(c(=O)c2c1)CCCCC3)c1c(F)ccc([N+](=O)[O-])c1F	68.2*	.	.	.
CC(C)c1nnc(NC(=O)c2ccc3c(c2)OCO3)s1	26.3	36.2	0.5	51.0*
O=C(/C=C/c1ccco1)Oc1cc(Br)cc(/C=N/NC(=O)c2ccccc2O)c1	43.7	51.7*	1	-0.3
O=C(/C=C/c1ccnc2ccccc12)c1cccs1	30.9	26.2	0	96.3*
Cc1onc(-c2c(F)cccc2Cl)c1C(=O)Nc1nc2ccccc2[nH]1	49.5*	-10.6	1	2.3
Cc1cc(N2C(=O)CCC2=O)ccc1NC(=O)c1cccs1	7.8	-16.2	1.1	-10.6
CCOc1ccc(-c2nc(-c3ccccc3C)no2)cc1	.	38.7	0.5	54.4*
O=C(Nc1ccc(N2CCCC2)c(Cl)c1)c1ccc([N+](=O)[O-])o1	87.7*	49.6	0.7	29.0
COc1ccccc1OC(C)C(=O)N1CC(=O)Nc2ccccc21 (centres undefined)	0.2	.	.	.
O=C(/C(=C/c1ccc(Cl)cc1)c1nc2ccccc2[nH]1)c1ccccc1	77.9*	23.9	1	1.4
Cc1ccc([N+](=O)[O-])cc1N=Nc1c(-c2ccc([N+](=O)[O-])cc2)[nH]n(C(N)=S)c1=O	50.3*	35.3	1	4.5
CCOc1ccc(-n2c(C)cc(/C=C3/C(=N)N4C(=NC3=O)SN=C4S(C)(=O)=O)c2C)cc1	-6.7	8.6	1	-1.1
Cc1ccc(O)c(N/C=C/C(=O)c2ccc(F)cc2)c1	60.2*	.	.	.
Nc1c(-c2cccc(Cl)c2)cnn1-c1ccccc1	9.7	.	.	.
Cn1nc(SCc2ccccc2)c(=O)[nH]c1=O	13.8	.	.	.
Cc1nonc1C(=O)N/N=C/c1ccc(O)c(O)c1	14.9	6.8	1	4.2
SMILES	C8 TRAIL sens	PPC-1+TRAIL kill	FLuc stim CS	FLuc inhib CS
COC(=O)[C@]12CCCCC=C1N(Cc1ccco1)C(=O)[C@H](CC(=O)NCCCN1CCCC1=O)C2	20.4	.	.	.
CC(NC(=O)CCCc1ccccc1)c1ccncc1 (centres undefined)	-0.7	.	.	.
O=C1c2cccc3cc([N+](=O)[O-])cc(c23)C(=O)N1CCN1CCCC1	59.2*	25.3	.	.
Clc1ccccc1OCc1nc(-c2ccc(Br)o2)no1	-2.0	12.7	1	1.3
COc1cc(C)ccc1S(=O)(=O)NC(=O)C1(C)CCN1C(=O)c1ccc(C(F)(F)F)nc1C (centres undefined)	-10.0	.	.	.
O=C(/C=C/Nc1ccc(Oc2ccccc2)cc1)c1ccco1	46.0	49.0	0.3	69.2*
O=C(CSc1ccc2nnc(-c3ccccn3)n2n1)Nc1ccc(F)cc1F	5.1	.	.	.
COc1ccc(Cl)cc1-c1nc(-c2ccc(NC(=O)c3ccncc3)cc2)no1	17.6	.	.	.
Cc1ccn2c(C(=O)c3ccc(Cl)cc3)cnc2c1	31.1	5.4	0.5	52.1*
Clc1ccc(OCc2nc(-c3ccccn3)no2)c(Br)c1	51.9*	44.9	0.3	70.3*
COc1cc(C(=O)NNC(=O)Nc2ccc([N+](=O)[O-])cc2)cc(OC)c1OC	5.2	18.9	1.1	-5.2
CCCCN=C1NN=C(c2ccc3c(c2)OCCO3)CS1	63.4*	30.5	0.2	83.3*
CCOC(=O)c1c(NC(=O)COC(=O)c2ccc(Cl)nc2)sc(C)c1C	-4.4	.	.	.
CC(=O)Nc1cccc(NC(=O)C(=O)c2cn(CC(=O)N3CCCC3)c3ccccc23)c1	13.3	.	.	.
O=C1c2ccccc2S(=O)(=O)c2cc(C(=O)N(c3ccccn3)c3ccccn3)ccc21	6.1	-3.5	1	-3.5
c1ccc2c(c1)CCN(c1nc3cc4c(cc3s1)OCO4)C2	36.8	22.7	0.3	69.2*
Nc1nc(-c2nc3ccccc3[nH]2)cs1	36.0	-16.3	0.4	63.3*
Cc1cc(C(=O)CN2C(=O)C(=O)N(CCC3=CCCCC3)C2=O)c(C)n1C	-0.1	.	.	.
O=C(Cn1cc(COc2ccc(Cl)c(Cl)c2)nn1)NS(=O)(=O)c1ccccc1C(F)(F)F	-23.4	.	.	.
O=C(Nc1ccc(N2CCCCC2)c(Cl)c1)c1ncn[nH]1	34.0	22.4	0.4	56.6*
Cc1ccc([N+](=O)[O-])cc1N=Nc1c(C)[nH]n(C(N)=S)c1=O	-18.6	.	.	.
c1c2c(cc3sc(N4CCCCC4)nc13)OCO2	47.4*	49.8	0.2	80.4*
CCc1nc2ccccc2c(C(=O)OCC(=O)Nc2ccc(S(=O)(=O)N3CCOCC3)cc2)c1C	13.3	-1.1	1.1	-9.7
Cc1cc(C)nc(SCc2cc(=O)c(OC(=O)c3ccco3)co2)n1	18.9	-7.2	1.1	-8.0
COCCN1C[C@@H](CO)O[C@@H](n2cnc3c(NCCO)ncnc32)C1	-15.8	.	.	.
SMILES	C8 TRAIL sens	PPC-1+TRAIL kill	FLuc stim CS	FLuc inhib CS
COC(=O)c1ccc(C(=O)Nc2ccc3nc(-c4ccncc4)[nH]c3c2)cc1	-1.0	.	.	.
Cc1ccc(S(=O)(=O)Nc2ccc(NC(=O)Nc3cccc(C(F)(F)F)c3)cc2)cc1	-4.8	-1.1	1	-1.8
CC(C)(C)n1ncc2c(=O)n(CC(=O)OCc3ccccc3)cnc21	4.0	45.9	0.1	92.5*
N/C(=N\OC(=O)c1ccccc1Cl)c1ccccc1	65.5*	32.8	0.1	93.6*
Cn1ccc2c(N3CCCCCCC3)cc3c(c21)C1CCC3O1 (centres undefined)	-10.2	.	.	.
Fc1ccc2nc(Nc3nc4cc5c(cc4s3)OCCO5)sc2c1	25.5	21.0	0.5	52.1*
CCOc1ccccc1NC(=O)Cn1nnc(C(=O)NCc2ccc3c(c2)OCO3)c1N	3.4	.	.	.
Cc1ccc(-c2nn(-c3ccccc3)cc2C=O)o1	20.7	17.2	0.4	62.2*
Cc1cccc(C(=O)Nc2ccc(O)cc2C(=O)O)c1	1.7	1.9	0.8	23.6
CCOC(=O)CC(c1ccc([N+](=O)[O-])cc1)n1c(C)ccc1C (centres undefined)	2.7	2.9	1.1	-5.9
c1ccc2oc(C3=NNC(=NC4CC4)SC3)cc2c1	34.0	15.2	0.2	78.7*
CC(C)C(=O)Nc1ccc2nn(-c3ccccc3)nc2c1	54.3*	45.2	0.3	69.0*
COc1cccc(NC(=O)c2ccc(CN3CCOCC3)cc2)c1	24.3	0.7	0.5	50.9*
O=C1C(=C2CCc3ccccc32)Cc2ccccc21	51.0*	.	.	.
CC(=O)c1ccc(NC(=O)CSc2ccc(-c3ccc(-n4cccn4)cc3)nn2)cc1	17.9	.	.	.
COc1ccccc1/C=N/NC(=O)c1csc(C)c1C	15.3	7.5	0.3	70.9*
